Data published in the RNAGym collection of RNA variant scans (doi:10.1126/science.aae0568).
Variants at the floor of the assay were thinned out.

B1: tRNA (parent)
chain: GUUCCGUUGGCGUAAUGGUAACGCGUCUCCCUCCUAAGGAGAAGACUGCGGGUUCGAGUCCCGUACGGAACG

Variants of: B1
Assay: yeast fitness relative to wild type (ratio to wild type); higher = fitter; tRNA-Arg(CCU), competitive growth, 37 C, YPD
Method in brief: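 Variants of the tRNA-Arg(CCU) gene, chemically synthesised with a 3% per-site mutation rate at 69 sites, were placed at the native genomic locus in Saccharomyces cerevisiae. The pooled strains were competed in YPD at 37°C for 24 hours in six parallel replicates. Gene amplicons from the start population and from each end population were read by 100-nucleotide paired-end sequencing. Darwinian fitness relative to wild type came from changes in genotype frequencies; genotypes needed ≥ 100 starting reads, and estimates < 0.5 were set to 0.5.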
Variant GUUCCGUUGGCGUAAUGGUAACGCAUCUCCCUCCUAAGGUGAAGACUGCGGGUCCGAGUCCCGUACGGAACG [G25A A40U U54C] has a yeast fitness of 0.565. GUUCCGUUGGCGUAAUGGUAACGUGUCUCCCGCCUAAGGAGAAGACUGUGGGUUCGAGUACCGUACGGAACG [C24U U32G C49U C60A] showed a yeast fitness of 0.646. For GUUCCGUUGGCGUAAUGGUAACGCAUCUCCCUCCUAAGGAGAAGACUGCGGGUUCGAGUCCCGUACGGUACG [G25A A69U], the yeast fitness was 1.04. GUUCCGUUGGCGUAAUGGUAACGCAUUUCCCUCCUAAGGAGAAGACUGCGGGUUCGAGUCCCGUACGGCACG [G25A C27U A69C] showed a yeast fitness of 0.73. With GUUCCGUUGGCGUAAUGGUAACGUGUCUCCCUCCUAAGGAGAAGACUGCGGGUCCGAGUCCCGUACGGAACG [C24U U54C] the yeast fitness was 0.812. With GUUCCGUUGGCGUAAUGGUAACGUGUCUCCCUCCUAAGGAGAAGACUGCGGGUACGAGUCCCGUACGGAACG [C24U U54A] the yeast fitness was 0.624. Work on GUUCCGUUGGCGUAAUGGUAACGCAUCUCCCUCCUAUGGAGAAGACGGCGGGUUCCAGUCCCGUACGGAACG [G25A A37U U47G G56C] yielded a yeast fitness of 0.601. For GUUCCGUUGGCGUAAUGGUAACGUGUCUCCCUCCUAAGGAGAAGACAGCGGGUUCGAGUCCCGCAUGGAACG [C24U U47A U64C C66U], the yeast fitness was no more than 0.5. With GUUCCGUUGGCGUAAUGGUAACGUGUCUCCCUCCUAAGGAGAAGACAGCGGGUUCGAGUCCCGUACGGAACG [C24U U47A] the yeast fitness was 0.683. Work on GUUCCGUUGGCGUAAUGGUAACGCAUCUCCCUCCUAAGGAGAAGACUGCGGGUUCGGGUCCCGUACGGAACG [G25A A57G] yielded a yeast fitness of 1.08. For GUUCCGUUGGCGUAAUGGUAACGCAUCUCCCUCCUAAGGAGAAGACUGCGGGUUCGUGUCCCGUACGGAACG [G25A A57U], the yeast fitness was 0.772. GUUCCGUUGGCGUAAUGGUAACGCAUCUCCCUCCUAAGGAGAAGACUGCGGGUUCGCGUCCCGUACGGAACG [G25A A57C] gave a yeast fitness of 0.697. In the case of GUUCCGUUGGCGUAAUGGUAACGCAUCUCCCUCCUAAGGUGAAGGCUGCGGGUUCGAGUACCGUACGGAACG [G25A A40U A45G C60A], the yeast fitness is reported as no more than 0.5. Variant GUUCCGUUGGCGUAAUGGUAACGUGUCUCCCUCCUAAGGAGAAGACCGCGGGUUGGAGUCCCGUACGGAUCG [C24U U47C C55G A70U] has a yeast fitness of 0.642. Work on GUUCCGUUGGCGUAAUGGUAACGCAUGUCCCUCCUAAGGAGAAGACUGCGGGUUCGAGUACCGUACGGAACG [G25A C27G C60A] yielded a yeast fitness of no more than 0.5. In the case of GUUCCGUUGGCGUAAUGGUAACGCAUCUCCCUCCUAAGGAGAAGCCUGCGGGCUUCAGUCACGUAUGGAACG [G25A A45C U53C C55U G56C C61A C66U], the yeast fitness is reported as 0.564. With GUUCCGUUGGCGUAAUGGUAACGCAUCUCCCUCCUAAGGAGAAGUCUGCGGGUUCGAGUCCAGUACGGAACG [G25A A45U C62A] the yeast fitness was 0.54. GUUCCGUUGGCGUAAUGGUAACGCAUCUCCCUCCUAAGGAGAAGUCUGCGGGUUCGUGUCCCGUACGGAACG [G25A A45U A57U] gave a yeast fitness of no more than 0.5. In the case of GUUCCGUUGGCGUAAUGGUAACGUGCCUCCCUCCUAAGGAGAAGACUGCGGGUUCGAGUCCCAUGCGGAACG [C24U U26C G63A A65G], the yeast fitness is reported as no more than 0.5. Work on GUUCCGUUGGCGUAAUGGUAACGUGUCUCCCGCCUAAGGUGAAGACUGCGGGUUCGAGUCCCGUACGGAACG [C24U U32G A40U] yielded a yeast fitness of 0.513. GUUCCGUUGGCGUAAUGGUAACGUGCCUCCCUCCUAAGGAGAAGACUGCGGGUUCGAGUCCCGUACGGAUCG [C24U U26C A70U] gave a yeast fitness of 0.678. Variant GUUCCGUUGGCGUAAUGGUAACGUGCCUCCCUCCUAAGGCGAAGACUGCGGGUUCGAGUCCCGUACGGAACG [C24U U26C A40C] has a yeast fitness of 0.572. Work on GUUCCGUUGGCGUAAUGGUAACGCAUCUCCCUCCUAAGGAGAAGUCUGCGGGUUCGAGUCCCGUACGGAACG [G25A A45U] yielded a yeast fitness of 0.803. GUUCCGUUGGCGUAAUGGUAACGUGUCUCCCCCCUAAGCAGAAGACUGCGGGUUCGAGUCCCGUACGGAACG [C24U U32C G39C] showed a yeast fitness of 0.517. GUUCCGUUGGCGUAAUGGUAACGCAUCUCCCUCCUAAGGAGACGACUGCGGGUUCGAGUACCGUACGGAACG [G25A A43C C60A] showed a yeast fitness of 0.544. In the case of GUUCCGUUGGCGUAAUGGUAACGCAUCUCCCUCCUUAGGAGAAGACUGCGGGUUCGAGUCCCGUACGGAACG [G25A A36U], the yeast fitness is reported as 0.564. GUUCCGUUGGCGUAAUGGUAACGUGUCUCCCUCCUAAGGAGAAGACUGCGGGUUCGAGACCCGUACGGAACG [C24U U59A] showed a yeast fitness of 0.875. Work on GUUCCGUUGGCGUAAUGGUAACGCAUCUCCCUCCUAAGGCGAAGACUGCGGGUUGGAGUCACGUACGGAACG [G25A A40C C55G C61A] yielded a yeast fitness of no more than 0.5. In the case of GUUCCGUUGGCGUAAUGGUAACGUGUCUCCCUCCCAAGGAGAAGACUGCGGGUUCGAGUCCCGUACGGAACG [C24U U35C], the yeast fitness is reported as 0.778. GUUCCGUUGGCGUAAUGGUAACGUGUCUCCCUCCAAAGGAGGAGACUGCGGGUUCGAGUCCCGUACGGUACG [C24U U35A A42G A69U] gave a yeast fitness of no more than 0.5. With GUUCCGUUGGCGUAAUGGUAACGUGCCCCCCUCCUAAGGAGAAGACUGCGGCUUCGAGUGCCGUACGGAACG [C24U U26C U28C G52C C60G] the yeast fitness was no more than 0.5. Work on GUUCCGUUGGCGUAAUGGUAACGCAUGUCCCUCCUAAGGAGAAGUCUGCGGGUUAGAGUCCCGUACGGAACG [G25A C27G A45U C55A] yielded a yeast fitness of no more than 0.5. Variant GUUCCGUUGGCGUAAUGGUAACGUGUCCCCCUCCUAAGGAGAAGACUGCGGGUUCGAGUCCCGUACGGAACG [C24U U28C] has a yeast fitness of 0.988. With GUUCCGUUGGCGUAAUGGUAACGCAUCUCCCUCCUAAGGAGAAGACUGCGGGUUCGAGUCCCGUUCGCAACG [G25A A65U G68C] the yeast fitness was 0.657. Variant GUUCCGUUGGCGUAAUGGUAACGUGUCUCCCUCCUAAGGAGAAGACUGCGGGUUCGAGCCCCGUACGGCACG [C24U U59C A69C] has a yeast fitness of 0.618. For GUUCCGUUGGCGUAAUGGUAACGUGUCUCCCGCCUAAGGUGAAGACUGCGGGCUCGAGUCCCGGACGGAACG [C24U U32G A40U U53C U64G], the yeast fitness was no more than 0.5. GUUCCGUUGGCGUAAUGGUAACGCAUCUCCCUCCUAAGGCGAAGACUGCGGGUUCGAGUCCCGUACGGAACG [G25A A40C] gave a yeast fitness of 0.839. In the case of GUUCCGUUGGCGUAAUGGUAACGCAUCUCCCUCCUAAGGUGAAGACUGCGGGUUCGAGUCCCGUACGGAACG [G25A A40U], the yeast fitness is reported as 0.924.
